Compound activity from PubChem.
MDM2 E3 inh – MDM2-luciferase reporter signal enhancers, primary screen, MDM2 E3 ligase inhibitor project, cell-based, luminescence, 1536-well; E3 ubiquitin-protein ligase Mdm2 (Homo sapiens), Q00987; cell-based MDM2 ubiquitination luciferase reporter, 2 h; 0 = plate control, 100 = twice control, blank-subtracted; signal enhancement, % at 5 µM; actives 0.11% (n = 210,000); AID 1230, 2008;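 active = signal enhancement of 30% or more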;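 also: luminescence tracks abundance of the self-degrading MDM2-luciferase fusion protein; higher signal means inhibition of MDM2 E3 ligase activity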
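test system = mammalian cells stably expressing self-ubiquitinating, self-degrading MDM2 E3–luciferase fusion | quantity = 2000 cells/well | incubation = cell settling 4 h, compound treatment 2 h, both 37 °C | signal = luminescence with SteadyLite reagent, 15 min at room temperature | evaluation = % enhancement relative to plate controls after blank subtraction | benchmarks = plate controls and plate blanks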
S1P4 antagonist – S1P4 receptor antagonists, primary screen, cell-based | Sphingosine 1-phosphate receptor 4 (Homo sapiens), O95977 | S1P4-expressing cells, antagonist mode, reporter read-out | inhibition, % at 4.98 µM | actives 0.26% (n = 220,000) | AID 1510, 2009; in the data active = inhibition above about 29%;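 also: 0% = wells stimulated with agonist and 100% = vehicle wells without agonist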
S1P3 antagonist – S1P3 receptor antagonists, primary screen, cell-based | Sphingosine 1-phosphate receptor 3 (Homo sapiens), Q99500 | CHO S1P3 NFAT-BLA reporter, FRET fluorescence, antagonist mode | inhibition, % at 4.98 µM | actives 0.27% (n = 170,000) | AID 485, 2006;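 active = inhibition above the plate cutoff, the mean inhibition of test wells on that plate plus 3 SD, cut at about 28% in these data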;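 also: cells challenged with S1P at its EC80 of 0.8 µM; blue over green emission ratio from cleaved BLA substrate after 4 h stimulation; 0% = S1P-stimulated wells and 100% = unstimulated DMSO-only wells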
Target sequence (Q99500 whole entry, looked up): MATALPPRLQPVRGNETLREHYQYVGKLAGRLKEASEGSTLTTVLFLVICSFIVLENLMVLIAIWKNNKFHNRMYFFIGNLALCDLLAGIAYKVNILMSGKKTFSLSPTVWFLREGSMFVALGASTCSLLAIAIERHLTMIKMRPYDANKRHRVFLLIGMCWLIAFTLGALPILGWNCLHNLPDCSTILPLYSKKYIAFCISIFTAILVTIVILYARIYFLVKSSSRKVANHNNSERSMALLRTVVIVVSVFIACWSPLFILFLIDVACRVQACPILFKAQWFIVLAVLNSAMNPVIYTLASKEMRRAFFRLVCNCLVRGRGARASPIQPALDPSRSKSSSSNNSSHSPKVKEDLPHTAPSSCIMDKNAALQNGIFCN
S1P4 ag – S1P4 receptor agonists, primary screen, cell-based; Sphingosine 1-phosphate receptor 4 (Homo sapiens), O95977; S1P4-expressing cell line, agonist reporter assay; activation, % at 4.98 µM; actives 0.35% (n = 220,000); in the data active = activation above about 11%;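 also: 0% = DMSO vehicle and 100% = reference agonist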
Lmaj promast – Leishmania major promastigote growth inhibition, primary screen; inhibition, % at 10 µM; AID 1063, 2008; actives 9% (n = 200,000); Leishmania major promastigotes, resazurin fluorescence viability; in the data active = inhibition above about 50%;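 also: promastigotes grown with compound for 44 hours at 28 °C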
* hit, by the source's call; / = not tested or not shown. The entries come from a sample that favours hits as a whole.

SMILES	MDM2 E3 inh	S1P4 antagonist	S1P3 antagonist	S1P4 ag	Lmaj promast
C=CCn1c(O)c(N=NC(=O)OCC)c2ccccc21	4.3	-1.0	-2.6	1.0	-6.1
CCN(CC)CCOC(=O)c1ccc(NC(=O)c2ccc(Cl)c(S(=O)(=O)N3CCCCCC3)c2)cc1	-5.6	-19.5	-2.0	0.7	-3.4
CCOC(=O)c1c(-c2ccccc2)csc1NC(=O)CSc1nncs1	5.5	0.2	-9.1	-0.8	12.8
CCOC(=O)c1ccccc1Oc1c(F)c(F)nc(NCCO)c1F	-14.5	11.9	/	0.6	81.7*
O=S(=O)(Nc1ccc(Cl)cc1)c1ccc2c(c1)CCO2	-8.0	-2.5	-11.8	0.6	/
OCCN1CCN(CCOc2cccc(Cl)c2)CC1	1.7	-8.0	/	2.1	90.0*
O=C(NCCCn1ccnc1)c1cc2c(s1)CCCCC2	-15.0	-8.7	-5.0	-0.3	59.9*
COc1ccccc1CCNC(=O)/C(=C/c1cccnc1)NC(=O)c1ccccc1	-5.9	-4.2	-23.4	-0.3	9.2
CCN(CC)S(=O)(=O)c1ccc(N/N=C/c2cc(OC)ccc2O)nc1	-87.1	-23.8	-3.3	1.7	91.8*
O=C(COC(=O)/C=C/c1ccco1)Nc1ccc(F)cc1Cl	3.2	0.8	-16.5	0.8	-5.2
O=C(CNS(=O)(=O)c1c(Cl)cccc1Cl)OCc1csc(-c2ccccc2)n1	-4.6	-19.9	-2.7	0.1	56.9*
Cc1cccc(NC(=S)NCC(C)CSc2ccc(Cl)cc2)c1 (stereo unspecified)	-7.0	-3.0	-8.5	-1.3	86.3*
N#CCCS(=O)(=O)c1nnnn1-c1ccccc1	/	38.4*	21.0	-6.7	-2.0
Oc1ccc(Cl)cc1C=Nc1ccc2c3c(cccc13)CC2	8.8	-7.1	1.8	0.2	84.3*
CCC(=O)NC1OC(CO)C(O)C(O)C1O (stereo unspecified)	-7.3	-12.3	-5.5	2.2	-4.3
Cc1cccc(CN(CC(=O)N/N=C/c2cccs2)S(=O)(=O)c2ccc(Cl)cc2)c1	-28.2	3.5	/	0.8	93.4*
CCOC(=O)CSc1nnc(CNC(=O)c2ccc(OC)cc2OC)n1-c1ccc(OC)cc1	/	-1.2	-12.8	0.2	-0.4
CC(CS(=O)(=O)c1ccc2ccccc2c1)N1CCN(C2CCCCC2)CC1 (stereo unspecified)	/	-6.1	/	2.0	82.5*
Cc1ccc(NC(=O)CCC2CC(C)(C)OC2=O)cc1 (stereo unspecified)	31.2*	-3.7	-8.5	0.7	3.2
CN(CC(O)COc1ccccc1F)C1CCCCC1 (stereo unspecified)	2.4	3.5	-5.1	0.2	8.7
CCOc1c(OC(C)=O)ccc(/C=C/c2ccc3cccc(OC(C)=O)c3n2)c1[N+](=O)[O-]	-4.9	-4.5	/	0.2	31.8
Cc1cc(N2CCCC(C(=O)Nc3cccc(Cl)c3)C2)n2ncnc2n1 (stereo unspecified)	-6.4	11.0	13.2	0.7	6.9
CCC(O)CC(C(=O)NNc1ccccc1)C(=O)NNc1ccccc1 (stereo unspecified)	10.0	-8.2	4.6	1.1	71.8*
C/C(=N\Nc1nc2c(s1)CCCC2)c1ccccc1	/	5.3	/	3.8	51.7*
C=CCNCCCCOc1ccc(OCC)cc1	-11.8	-18.8	/	1.4	100.1*
SMILES	MDM2 E3 inh	S1P4 antagonist	S1P3 antagonist	S1P4 ag	Lmaj promast
CN(C(=O)CN(c1ccccc1)S(=O)(=O)c1ccc(F)cc1)C1CCS(=O)(=O)C1 (stereo unspecified)	6.0	-26.0	14.8	2.5	/
COc1cccc2[nH]c3c(N4CCCC(C)C4)ncnc3c12 (stereo unspecified)	/	-2.1	30.9	1.7	99.1*
N#CCC(=O)NCCCc1ccccc1	-20.0	2.4	-10.9	-0.3	-1.8
CCN(c1ccccc1)S(=O)(=O)c1cc(C(=O)Oc2ccc3c(C)cc(=O)oc3c2)ccc1C	-19.9	-8.7	-9.0	1.2	67.0*
OCCC1CN(Cc2nc3c(s2)CCCC3)CCN1Cc1ccccc1 (stereo unspecified)	-10.1	0.3	-0.8	-0.9	/
COC(=O)C(Cc1ccccc1)NC(=O)C(CC(C)C)NC(=O)OC(C)(C)C (stereo unspecified)	-6.8	1.8	-9.5	0.0	5.5
Cc1ccc(C)c(N2C(=O)CC(N3CCN(Cc4ccc5c(c4)OCO5)CC3)C2=O)c1 (stereo unspecified)	9.1	26.4	31.9	0.7	87.1*
Cc1ccc(CN(Cc2cccnc2)C(=O)CN2C(=O)COc3ccccc32)o1	-30.1	2.2	1.4	-0.7	72.5*
CCOc1ccc(C2=NNC(c3cccs3)=Nc3ccc(OC)cc32)cc1OCC	-4.6	-24.6	/	1.8	67.0*
CCC(C)c1ccc2oc(-c3ccc(NC(=O)c4ncn[nH]4)cc3)nc2c1 (stereo unspecified)	-18.9	-5.7	-17.6	5.3	64.6*
O=C(C1CCCO1)N1CCN(C(=S)Nc2ccccc2)CC1 (stereo unspecified)	1.6	-29.8	-4.5	-0.4	53.2*
Cc1noc(C)c1COc1cccc(C(=O)Nc2ccccc2N2CCOCC2)c1	-1.4	-22.6	-13.1	2.0	11.4
Cc1cccc(C)c1N(CC(=O)Nc1cccc(N(C)S(C)(=O)=O)c1)S(C)(=O)=O	-23.1	-5.7	2.7	-0.5	98.1*
O=C(C1=C[C@H](c2ccc(C(F)(F)F)cc2)C[C@H](OCCCCO)O1)N1CCN(Cc2ccc3c(c2)OCO3)CC1	/	2.3	-7.1	1.0	94.5*
c1ccc(CCC2CCCCN2Cc2nc(-c3ccc4c(c3)OCO4)no2)nc1 (stereo unspecified)	-15.8	-8.7	-3.3	1.4	24.5
O=C(CSc1ccsc1[N+](=O)[O-])NCc1ccco1	7.3	4.3	-19.8	1.9	4.4
FC(F)(F)c1ccccc1NC(=S)NC1CCN(Cc2ccccc2)CC1	-10.6	-1.8	2.7	0.2	75.9*
Cc1ccc(C)c(NC(=O)c2ccc3c(c2)N(Cc2ccc(F)cc2)C(=O)CS3=O)c1 (stereo unspecified)	-53.5	-2.3	-17.9	2.1	3.3
Cc1cccc(OCCOc2ccccc2C=C(C#N)C#N)c1	2.3	-22.0	-7.6	1.3	93.9*
Cc1ccc(S(=O)(=O)Nc2ccc3c(c2)nc2n3CCN(Cc3ccccc3)C2)cc1	-18.1	-5.3	6.3	-1.8	99.2*
Cc1ccnn1CCC(=O)O	-12.8	1.1	6.8	0.7	/
CCOc1ccccc1OCCCCOc1ccccc1F	-4.7	-6.1	-3.3	0.5	33.5
Cc1cccc(NC(=S)N(CCN(C)C)Cc2cccs2)c1	-10.5	-1.9	-25.1	-2.2	-2.5
